Results from ChEMBL document CHEMBL3286351, “Antibacterial evaluation of structurally amphipathic, membrane active small cationic peptidomimetics: synthesized by incorporating 3-amino benzoic acid as peptidomimetic element” (Eur J Med Chem, 2014).
≈ marks a conversion by molar mass, not a printed value. Where a SMILES comes first, the peptide text is derived from it. [ ]: non-standard residue; d: D form. 3Abz = Nc1cccc(C(=O)O)c1; Orn = NCCC[CH](N)C(=O)O

Experiments:
[1] = tested on: Staphylococcus epidermidis; assay: Antibacterial activity against methicillin-resistant Staphylococcus epidermidis ATCC 51625 assessed as growth inhibition after 18 hrs by CLSI microdilution broth assay; assay type: functional; details: ATCC 51625, 18 h
Procedure, shortened: (§1)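 Modified CLSI broth microdilution in Mueller-Hinton broth. Wells held 90 µL of about 2 × 10^5 CFU/mL inoculum plus 10 µL of serially diluted peptidomimetic, range 0.7-100 µg/mL. Plates were incubated overnight with agitation at 37 °C and absorbance read at 600 nm after 18 h. Controls: inoculum without compound, and uninoculated broth. Run in triplicate.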

Staphylococcus aureus [2] = assay: Antibacterial activity against methicillin-resistant Staphylococcus aureus ATCC BAA-1720 assessed as growth inhibition after 18 hrs by CLSI microdilution broth assay; assay type: functional; details: ATCC BAA-1720, 18 h; procedure, shortened: as §1
[3] = Retention time of the compound by HPLC analysis; assay type: physicochemical
Procedure, shortened: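 Analytical RP-HPLC on a C18 column (5 µm, 4.6 × 250 mm) at room temperature. Run a linear gradient of 0.5-60% acetonitrile containing 0.05% TFA against water containing 0.05% TFA at 0.5 mL/min.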

[4] = Induction of hemolysis in human RBC assessed as hemoglobin release after 1 hr by microtiter plate reader analysis; assay type: cell-based, Erythrocyte; details: for HC10: erythrocyte, 1 h; for HC50 at 1 h: red blood cells
Procedure, shortened: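 Freshly isolated human RBCs washed three times in PBS (35 mM phosphate, 150 mM NaCl, pH 7.2) and used as a 4% (v/v) suspension. Mixed 1:1 with twofold serial dilutions of compound, incubated 1 h at 37 °C without agitation, then centrifuged. Supernatant A540 read. PBS defined 0% and 1% Triton X-100 defined 100% lysis; HC50 and HC10 derived.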

Bacillus subtilis = assay: Antibacterial activity against Bacillus subtilis MTCC 2763 assessed as growth inhibition after 18 hrs by CLSI microdilution broth assay; assay type: functional; details: MTCC 2763, 18 h
Staphylococcus aureus [5] = assay: Antibacterial activity against Staphylococcus aureus MTCC 3160 assessed as growth inhibition after 18 hrs by CLSI microdilution broth assay; assay type: functional; details: MTCC 3160, 18 h
Escherichia coli = assay: Antibacterial activity against Escherichia coli MTCC 723 assessed as growth inhibition after 18 hrs by CLSI microdilution broth assay; assay type: functional; details: MTCC 723, 18 h
Pseudomonas aeruginosa = assay: Antibacterial activity against Pseudomonas aeruginosa MTCC 2295 assessed as growth inhibition after 18 hrs by CLSI microdilution broth assay; assay type: functional; details: MTCC 2295, 18 h
[6] = Selectivity ratio of HC50 for hemolysis in human RBC to MIC for Staphylococcus aureus

Row | Structure (SMILES) | MIC [1] [µg/mL] | MIC (Staphylococcus aureus [2]) [µg/mL] | Retention_time [3] [min] | HC10 [4] [µg/mL] | HC50 at 1 h [4] [µg/mL] | MIC (Bacillus subtilis) [µg/mL] | MIC (Staphylococcus aureus [5]) [µg/mL] | MIC (Escherichia coli) [µg/mL] | MIC (Pseudomonas aeruginosa) [µg/mL] | Selectivity ratio [6]
1 | N=C(N)NCCCC(NC(=O)c1cccc(NC(=O)C(N)Cc2c[nH]c3ccccc23)c1)C(N)=O (centres undefined) | > 200 | > 200 | 26.553 | 400 | > 500 | > 200 | > 200 | > 200 | > 200 | 
2 | N=C(N)NCCCC(NC(=O)C(Cc1ccccc1)NC(=O)c1cccc(NC(=O)C(Cc2ccccc2)NC(=O)C(CCCNC(=N)N)NC(=O)C(N)Cc2ccccc2)c1)C(N)=O (centres undefined) (H-FRF[3Abz]FR-NH2; configuration not given here) | 120 (≈ 135 µM) | 125 (≈ 140 µM) | 26.225 | 125 | 310 | 150 (≈ 169 µM) | 120 (≈ 135 µM) | > 200 | > 200 | 2.58
3 | NCCCC(NC(=O)C(Cc1ccccc1)NC(=O)c1cccc(NC(=O)C(Cc2ccccc2)NC(=O)C(CCCN)NC(=O)C(N)Cc2ccccc2)c1)C(N)=O (centres undefined) (H-F[Orn]F[3Abz]F[Orn]-NH2; configuration not given here) | > 200 | > 200 | 25.038 | 180 | 400 | > 200 | 150 (≈ 186 µM) | > 200 | > 200 | 2.66
4 | N=C(N)NCCCC(N)C(=O)NC(CCCNC(=N)N)C(=O)NC(Cc1ccccc1)C(=O)Nc1cccc(C(=O)NC(Cc2ccccc2)C(=O)NC(CCCNC(=N)N)C(N)=O)c1 (centres undefined) (H-RRF[3Abz]FR-NH2; configuration not given here) | 170 (≈ 189 µM) | 150 (≈ 167 µM) | 24.871 | 130 | 375 | 200 (≈ 222 µM) | 150 (≈ 167 µM) | > 200 | > 200 | 2.5
5 | N=C(N)NCCCC(N)C(=O)NC(CCCNC(=N)N)C(=O)NC(Cc1c[nH]c2ccccc12)C(=O)NC(Cc1c[nH]c2ccccc12)C(=O)NC(CCCNC(=N)N)C(N)=O (centres undefined) (H-RRWWR-NH2; configuration not given here) | 20 (≈ 23.3 µM) | 25 (≈ 29.1 µM) | 29.606 | 90 | 240 | 70 (≈ 81.6 µM) | 25 (≈ 29.1 µM) | 75 (≈ 87.4 µM) | 100 (≈ 117 µM) | 9.6
6 | N=C(N)NCCCC(N)C(=O)NC(CCCNC(=N)N)C(=O)NC(Cc1c[nH]c2ccccc12)C(=O)Nc1cccc(C(=O)NC(Cc2c[nH]c3ccccc23)C(=O)NC(CCCNC(=N)N)C(N)=O)c1 (centres undefined) (H-RRW[3Abz]WR-NH2; configuration not given here) | 6.25 (≈ 6.4 µM) | 5 (≈ 5.12 µM) | 27.402 | 100 | 355 | 25 (≈ 25.6 µM) | 6.25 (≈ 6.4 µM) | 17.5 (≈ 17.9 µM) | 25 (≈ 25.6 µM) | 56.8
7 | N=C(N)NCCCC(N)C(=O)NC(Cc1c[nH]c2ccccc12)C(=O)NC(CCCNC(=N)N)C(=O)Nc1cccc(C(=O)NC(Cc2c[nH]c3ccccc23)C(=O)NC(CCCNC(=N)N)C(N)=O)c1 (centres undefined) (H-RWR[3Abz]WR-NH2; configuration not given here) | 50 (≈ 51.2 µM) | 40 (≈ 40.9 µM) | 27.446 | 210 | 400 | 125 (≈ 128 µM) | 50 (≈ 51.2 µM) | 120 (≈ 123 µM) | 120 (≈ 123 µM) | 8
8 | N=C(N)NCCCC(N)C(=O)NC(Cc1c[nH]c2ccccc12)C(=O)NC(Cc1c[nH]c2ccccc12)C(=O)Nc1cccc(C(=O)NC(CCCNC(=N)N)C(=O)NC(CCCNC(=N)N)C(N)=O)c1 (centres undefined) (H-RWW[3Abz]RR-NH2; configuration not given here) | 25 (≈ 25.6 µM) | 25 (≈ 25.6 µM) | 26.96 | 255 | 420 | 75 (≈ 76.8 µM) | 25 (≈ 25.6 µM) | 70 (≈ 71.6 µM) | 75 (≈ 76.8 µM) | 16.8
9 | N=C(N)NCCCC(N)C(=O)NC(Cc1c[nH]c2ccccc12)C(=O)Nc1cccc(C(=O)NC(CCCNC(=N)N)C(N)=O)c1 (centres undefined) (H-RW[3Abz]R-NH2; configuration not given here) | 70 (≈ 110 µM) | 60 (≈ 94.5 µM) | 23.821 | 205 | 500 | 100 (≈ 158 µM) | 50 (≈ 78.8 µM) | 70 (≈ 110 µM) | 75 (≈ 118 µM) | 10
10 | N=C(N)NCCCC(N)C(=O)NC(Cc1c[nH]c2ccccc12)C(=O)Nc1cccc(C(=O)NC(CCCNC(=N)N)C(=O)NC(CCCNC(=N)N)C(N)=O)c1 (centres undefined) (H-RW[3Abz]RR-NH2; configuration not given here) | 75 (≈ 94.8 µM) | 75 (≈ 94.8 µM) | 22.534 | 350 | > 500 | 100 (≈ 126 µM) | 70 (≈ 88.5 µM) | 100 (≈ 126 µM) | 75 (≈ 94.8 µM) | > 7.14
11 | N=C(N)NCCCC(N)C(=O)NC(Cc1c[nH]c2ccccc12)C(=O)Nc1cccc(C(=O)NC(Cc2c[nH]c3ccccc23)C(=O)NC(CCCNC(=N)N)C(N)=O)c1 (centres undefined) (H-RW[3Abz]WR-NH2; configuration not given here) | 12.5 (≈ 15.2 µM) | 10 (≈ 12.2 µM) | 23.89 | 250 | 410 | 50 (≈ 60.9 µM) | 12.5 (≈ 15.2 µM) | 40 (≈ 48.7 µM) | 50 (≈ 60.9 µM) | 32.8
12 | N=C(N)NCCCC(NC(=O)C(Cc1c[nH]c2ccccc12)NC(=O)c1cccc(NC(=O)C(CCCNC(=N)N)NC(=O)C(CCCNC(=N)N)NC(=O)C(N)Cc2c[nH]c3ccccc23)c1)C(N)=O (centres undefined) (H-WRR[3Abz]WR-NH2; configuration not given here) | 10 (≈ 10.2 µM) | 12.5 (≈ 12.8 µM) | 27.66 | 190 | 380 | 70 (≈ 71.6 µM) | 15 (≈ 15.4 µM) | 50 (≈ 51.2 µM) | 50 (≈ 51.2 µM) | 25.3
13 | N=C(N)NCCCC(NC(=O)C(CCCNC(=N)N)NC(=O)c1cccc(NC(=O)C(Cc2c[nH]c3ccccc23)NC(=O)C(CCCNC(=N)N)NC(=O)C(N)Cc2c[nH]c3ccccc23)c1)C(N)=O (centres undefined) (H-WRW[3Abz]RR-NH2; configuration not given here) | 25 (≈ 25.6 µM) | 25 (≈ 25.6 µM) | 27.324 | 140 | 370 | 40 (≈ 40.9 µM) | 25 (≈ 25.6 µM) | 60 (≈ 61.4 µM) | 70 (≈ 71.6 µM) | 14.8
14 | N=C(N)NCCCC(NC(=O)c1cccc(NC(=O)C(CCCNC(=N)N)NC(=O)C(N)Cc2c[nH]c3ccccc23)c1)C(N)=O (centres undefined) (H-WR[3Abz]R-NH2; configuration not given here) | 200 (≈ 315 µM) | 150 (≈ 236 µM) | 24.184 | 300 | > 500 | 200 (≈ 315 µM) | 150 (≈ 236 µM) | 200 (≈ 315 µM) | > 200 | > 3.3
15 | N=C(N)NCCCC(NC(=O)C(CCCNC(=N)N)NC(=O)c1cccc(NC(=O)C(CCCNC(=N)N)NC(=O)C(N)Cc2c[nH]c3ccccc23)c1)C(N)=O (centres undefined) (H-WR[3Abz]RR-NH2; configuration not given here) | 100 (≈ 126 µM) | 120 (≈ 152 µM) | 22.64 | 325 | > 500 | 170 (≈ 215 µM) | 100 (≈ 126 µM) | > 200 | > 200 | > 5
16 | NCCCC(N)C(=O)NC(CCCN)C(=O)NC(Cc1ccccc1)C(=O)Nc1cccc(C(=O)NC(Cc2ccccc2)C(=O)NC(CCCN)C(N)=O)c1 (centres undefined) (H-[Orn][Orn]F[3Abz]F[Orn]-NH2; configuration not given here) | > 200 | > 200 | 23.313 | 210 | 490 | > 200 | > 200 | > 200 | > 200 | 
17 | CN[C@H](CC(C)C)C(=O)N[C@H]1C(=O)N[C@@H](CC(N)=O)C(=O)N[C@H]2C(=O)N[C@H]3C(=O)N[C@H](C(=O)N[C@H](C(=O)O)c4cc(O)cc(O)c4-c4cc3ccc4O)[C@H](O)c3ccc(c(Cl)c3)Oc3cc2cc(c3O[C@@H]2O[C@H](CO)[C@@H](O)[C@H](O)[C@H]2O[C@H]2C[C@](C)(N)[C@H](O)[C@H](C)O2)Oc2ccc(cc2Cl)[C@H]1O [VANCOMYCIN] |  | 1.5 (≈ 1.04 µM) |  |  |  |  |  |  |  | 
